A selection: hits, their analogues and other compounds. The true share with any hit is near 0.99%.
SKN-1 block – inhibitors of C. elegans SKN-1 | C. elegans VP596 Pgst-4::GFP/RFP ratio, acrylamide-induced, 24 h | inhibition, % at 21.8 µM | 0.49% of 360,000 active;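 active = interference check ratio from 0.5 to 1.5 plus GFP to RFP signal ratio inhibition reaching or exceeding a fixed threshold, cut at about 30% in these data, passing the limit was not always enough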
NOD2-RIPK2 inh – inhibitors of human NOD2-RIPK2 interaction; O43353; 0.38% of 360,000 active; CHO BLA complementation NOD2-RIPK2, CCF4 ratio; inhibition, % at 4.98 µM; AID 624267; in the data active = inhibition above about 21%;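 also: 0% = vehicle only and 100% = reference blocker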
MT1-MMP act inh – blocks activation of human MT1-MMP; HT1080 RFP-PRO-GFP cells, GFP/RFP ratio fluorescence, overnight; percent of plate control window, DMSO zero; GFP/RFP ratio change, % at 20 µM; 0.061% of 360,000 active; AID 651647;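 active = GFP/RFP ratio change of at least 30% with cell ATP level not reduced by more than half and red fluorescence within 50% of control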
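Test system: HT1080 RFP-PRO-GFP cells; Benchmarks: DMSO and RFP-L50D-GFP cell wells; Timing: cells overnight before dosing, compound overnight, 37 °C, 5% CO2; Compound: one 20 µM compound dose with 1% DMSO; Read-out: GFP/RFP fluorescence ratio.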
TLR9-MyD88 inh – inhibitors of human TLR9-MyD88 binding; 0.21% of 340,000 active; inhibition, % at 4.98 µM; CHO BLA complementation TLR9-MyD88, CCF4 FRET ratio; AID 504734;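 active = inhibition above the mean over all tested compounds plus 3 SD, cut at about 21% in these data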;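 also: 0% = DMSO only wells and 100% = clavulanate BLA inhibitor control wells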
TLR4-MyD88 BLA – blocks binding of human TLR4 to MyD88; inhibition, % at 8.4 µM; 0.18% of 200,000 active; O00206+Q99836; HeLa CL3-4 TLR4/MyD88 BLA complementation, FRET ratio; in the data active = inhibition above about 25%;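 also: 0% = vehicle and 100% = reference inhibitor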
NOD2-RIPK2 conf – NOD2-RIPK2 interaction inhibition confirmed | CHO cells, NOD2-RIPK2 BLA complementation, CCF4 FRET | inhibition, % at 4.98 µM | 70% of 1,200 active | shares compounds with NOD2-RIPK2 inh;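 active = mean inhibition across replicates above a set limit taken from the earlier primary screen, cut at about 21% in these data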;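 also: 0% = DMSO-only wells and the high end = clavulanate BLA-blocked wells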
NOD2 BLA counter – hits BLA reporter in NOD2-RIPK2 inhibitor counterscreen | inhibition, % at 4.98 µM | shares compounds with NOD2-RIPK2 inh | AID 624371 | CHO BLA reporter, CCF4 FRET ratio | 57% of 1,200 active;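 active = mean inhibition above the low-control mean inhibition plus three low-control SD, cut at about 11% in these data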;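 also: 0% = DMSO only wells and 100% = clavulanate high control wells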
MT1-MMP act val – validation of inhibitors of human MT1-MMP activation. shares compounds with MT1-MMP act inh. 10% of 200 active. inhibition, % at 20 µM. HT1080 RFP-PRO-GFP cells, GFP and RFP fluorescence ratio, overnight. AID 652235;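 active = inhibition of at least 50% in the primary cell screen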
* = called active by the depositor; / = no result given; ! = not confirmed by another sample.

SMILES | SKN-1 block | NOD2-RIPK2 inh | MT1-MMP act inh | TLR9-MyD88 inh | TLR4-MyD88 BLA | MT1-MMP act val | others
Cc1ccc(C)c(S(=O)(=O)NCCN2CCOCC2)c1 | 2 | 4 | 0 | -7 | / | /
CSCCC(NS(=O)(=O)c1ccc2c(c1)OCCO2)C(=O)N(C)Cc1ccccc1F (stereo not drawn) | 31 | -2 | -1 | -2 | / | /
C[C@H]1CN([C@@H](C)CO)C(=O)CCCn2cc(nn2)CO[C@@H]1CN(C)C(=O)Nc1ccc(-c2cccs2)cc1 | -9 | -18 | 0 | / | / | /
CC(=O)Nc1cccc(-c2csc(C(O)c3ccc(F)c(F)c3)n2)c1 (stereo not drawn) | 21 | 5 | 6 | / | / | /
Cc1cccc(CSc2nc3[nH]ncc3c(=O)[nH]2)c1 | 16 | -4 | 35* | -1 | -4 | 11
CCn1c(SCC(=O)Nc2cc(Cl)ccc2OC)nnc1C1CC1 | 13 | -3 | 1 | -10 | / | /
O=Nc1c(-c2c(O)[nH]c3cc(Br)ccc23)[nH]c2ccccc12 | 23 | 4 | 77* | 17 | / | 70*
Oc1ccc(/C=C/c2ccnc3ccccc23)cc1 | -1 | 17 | -19 | 0 | -7 | /
O=C1c2cccc(NCCCNCCO)c2C(=O)c2cccc(NCCCNCCO)c21 | 78 | -14 | 68* | -9 | / | 55*
Cc1cc(=O)n2[nH]c(-c3ccc(C(C)(C)C)cc3)cc2n1 | -4 | 1 | 34* | -3 | 4 | 24
CC(NS(=O)(=O)c1ccc2[nH]c(=O)[nH]c2c1)c1ccc(F)cc1 (stereo not drawn) | 11 | -16 | -1 | -7 | / | /
COc1ccc(-c2oc3ccc(-c4ccc(OC)nc4)cc3c2C#CC2(O)CCCCC2)cc1 | 15 | -7 | 32* | -11 | / | 10
O=c1ccc2cc(O)c(O)cc2o1 | -1 | 23* | 7 | 9 | 12 | / | NOD2-RIPK2 conf=23*;NOD2 BLA counter=37*
CCOC(=O)c1c(NC(=O)CC2SC(N)=NC2=O)sc2c1CCCC2 (stereo not drawn) | 12 | 1 | 3 | -1 | 2 | /
CN(C)S(=O)(=O)n1cnc(-c2ccccc2)c1-c1ccccc1 | 7 | 35* | -1 | -4 | -2 | / | NOD2-RIPK2 conf=2;NOD2 BLA counter=-2
Cc1c(C)n(C)c2ccc(C(=O)NCCc3ccco3)cc12 | 79 | -5 | 33* | -4 | / | 4
CC1CC(C)CN(C(=O)c2ccc3c(c2NCCO)C(=O)c2ccccc2C3=O)C1 (stereo not drawn) | 36* | -3 | 60* | 7 | -2 | 45
Nc1ccc(N2CCCCC2)cc1N1CCCCC1 | -19 | -5 | 47* | 5 | 7 | 0
CN1/C(=C\C(=S)NC(=O)c2ccc([N+](=O)[O-])cc2)C(C)(C)c2ccccc21 | 22 | -4 | 42* | 1 | -9 | 11
OC(COCCOc1ccc(Br)cc1)CN1CCCCC1 (stereo not drawn) | 5 | 0 | -2 | -7 | -11 | /
CCCCNc1c(-c2ccc(-c3cccc(Cl)c3)cc2)nc2ccccn12 | 23 | 22*! | 8 | 12 | / | / | NOD2-RIPK2 conf=16;NOD2 BLA counter=16*
O=c1ccsn1Cc1ccccc1 | -12 | 27* | 0 | 2 | 7 | / | NOD2-RIPK2 conf=-4;NOD2 BLA counter=1
Cc1ccc(S(=O)(=O)/N=C2\C=C(NS(=O)(=O)c3ccccc3)C(=O)c3ccccc32)c(C)c1 | -14 | -7 | 39* | -4 | / | 29
COc1ccc(C(C(=O)Nc2ccc3c(c2)OCCO3)n2c(=O)c(-c3cc4ccccc4[nH]3)nc3ccccc32)cc1 (stereo not drawn) | 12 | 45* | -6 | / | / | / | NOD2-RIPK2 conf=43*;NOD2 BLA counter=65*
Cc1ccc(C(=O)Nc2cccc(C(=O)N3CCOCC3)c2)cc1Cl | 8 | 7 | -3 | -7 | / | /

Screening results: PubChem, several laboratories
